The source of these data is PMC11106139 (Clinical Pharmacokinetics, 2024).

Molecules are shown by their SMILES.

The test system of data set [1] is children with achondroplasia. The settings on record: 15 µg/kg per day, 1-year period, analysis of covariance; cited from earlier work.
A short description of data set [2]: Population pharmacokinetic. The format is in vivo, human. The settings on record: SOLNC 0.8 and 2 mg/mL (phase III studies and commercial formulations). The gist of the method:
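Pooled plasma data from 159 children with achondroplasia on daily subcutaneous vosoritide (2.5–30 µg/kg) across three phase II and two phase III trials. Samples were assayed by validated ELISA or electrochemiluminescence, and mostly pre-dose points were excluded. The fit was a one-compartment model with change-point first-order absorption (Ka1/Ka2) and first-order elimination, using log-transform-both-sides and SAEM/importance sampling. Covariates were added stepwise (p<0.01) with backward elimination, against a reference weight of 20 kg.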

On to `CC[C@H](C)[C@@H]1NC(=O)[C@H](CCCNC(=N)N)NC(=O)[C@H](CC(=O)O)NC(=O)[C@H](CC(C)C)NC(=O)[C@H](CCCCN)NC(=O)[C@H](CC(C)C)NC(=O)CNC(=O)[C@H](Cc2ccccc2)NC(=O)[C@@H](NC(=O)CNC(=O)[C@H](CCCCN)NC(=O)[C@H](CO)NC(=O)[C@H](CC(C)C)NC(=O)CNC(=O)[C@H](CCCCN)NC(=O)[C@H](CCCCN)NC(=O)[C@H](CC(N)=O)NC(=O)[C@H](C)NC(=O)CNC(=O)[C@H](CCCCN)NC(=O)[C@H](Cc2ccc(O)cc2)NC(=O)[C@H](CCCCN)NC(=O)[C@H](CCCNC(=N)N)NC(=O)[C@H](C)NC(=O)[C@H](CC(N)=O)NC(=O)[C@@H]2CCCN2C(=O)[C@H](Cc2c[nH]cn2)NC(=O)[C@H](CCC(=O)O)NC(=O)[C@H](CCC(N)=O)NC(=O)CNC(=O)[C@@H]2CCCN2)CSSC[C@@H](C(=O)O)NC(=O)CNC(=O)[C@H](CC(C)C)NC(=O)CNC(=O)[C@H](CO)NC(=O)[C@H](CCSC)NC(=O)[C@H](CO)NC(=O)CNC1=O` [vosoritide], for which the “increase in annualized growth velocity (least squares mean change from baseline) compared with placebo” value in data set [1] is reported as 1.57 cm/year. Further, the “effect of dosing solution concentration on relative bioavailability (F)” value in data set [2] was “did not have any effect on F”.
